Values after ≈ are worked out from the molar mass of the structure shown.
How the values were obtained:
[1] = Serum level was determined at 60 min after intramuscular administration of 50 mg/kg in rats; type: ADME, organism-based; set-up: dose 50 mg/kg, route intramuscular; settings: rat, im, read-out: Serum level
Outline: (§1)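 Dose 50 mg/kg in sterile water, iv or im, to Wistar rats 200-250 g, five per time point; killed at set intervals, blood centrifuged for serum. Antibiotic measured by agar diffusion on Nutrient Agar with E. coli ATCC 10536 (37 °C, 18 h), standards diluted in serum; detection limit 1 μg/mL. Mean ± SEM of five rats.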

[2] = Serum level was determined at 15 min after an intravenous administration of 50 mg/kg in rats; type: ADME, organism-based; set-up: dose 50 mg/kg, route intravenous; settings: rat, read-out: Serum level; outline: as §1
[3] = Distribution (50 mg/kg) was determined in kidney 15 min after intramuscular administration; type: ADME, organism-based; settings: im, read-out: Tissue distribution
Outline: (§2)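 Wistar rats (200-250 g, groups of five) given 50 mg/kg in sterile water iv or im; killed at set times, lung, liver and kidney homogenized in 0.1 M pH 7.3 phosphate buffer (tissue:buffer 1:5). Drug assayed by agar diffusion on Nutrient Agar with E. coli ATCC 10536 (37 °C, 18 h); standards in phosphate buffer; detection limit 0.5 μg/mL; mean ± SEM.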

Staphylococcus [4] = assay: Geometrical average of minimum bactericidal concentration was determined in isosensitest broth against Staphylococcus (10); type: functional
[5] = Distribution (50 mg/kg) was determined in liver 15 min after intramuscular administration; type: ADME, organism-based; settings: im, read-out: Tissue distribution; outline: as §2
[6] = Distribution (50 mg/kg) was determined in lung 30 min after intravenous administration; type: ADME, organism-based; settings: read-out: Tissue distribution; outline: as §2
Klebsiella pneumoniae = assay: Minimum inhibitory concentration against Klebsiella pneumoniae 102; type: functional
[7] = Serum level was determined at 60 min after an intravenous administration of 50 mg/kg in rats; type: ADME, organism-based; set-up: dose 50 mg/kg, route intravenous; settings: rat, read-out: Serum level; outline: as §1
Bacillus [8] = assay: Geometrical average of minimum bactericidal concentration was determined in isosensitest broth against Bacillus; type: functional
Enterobacter = assay: Geometrical average of minimum inhibitory concentration was determined in isosensitest broth against Enterobacter; type: functional
[9] = Serum level was determined at 240 min after an intravenous administration of 50 mg/kg in rats; type: ADME, organism-based; set-up: dose 50 mg/kg, route intravenous; settings: rat, read-out: Serum level; outline: as §1
[10] = Distribution (50 mg/kg) was determined in liver 15 min after intravenous administration; type: ADME, organism-based; settings: read-out: Tissue distribution; outline: as §2
Escherichia coli [11] = assay: Geometrical average of minimum inhibitory concentration was determined in isosensitest broth against Escherichia coli; type: functional
Klebsiella [12] = assay: Geometrical average of minimum bactericidal concentration was determined in isosensitest broth against Klebsiella; type: functional
Proteus = assay: Geometrical average of minimum inhibitory concentration was determined in isosensitest broth against Proteus; type: functional, Proteus sp.
Escherichia coli [13] = assay: Geometrical average of minimum bactericidal concentration was determined in isosensitest broth against Escherichia coli; type: functional
[14] = Distribution (50 mg/kg) was determined in liver 120 min after intramuscular administration; type: ADME, organism-based; settings: im, read-out: Tissue distribution; outline: as §2
Staphylococcus [15] = assay: Geometrical average of minimum bactericidal concentration was determined in isosensitest broth against Staphylococcus (P); type: functional
[16] = Distribution (50 mg/kg) was determined in lung 30 min after intramuscular administration; type: ADME, organism-based; settings: im, read-out: Tissue distribution; outline: as §2
[17] = Serum level was determined at 120 min after intramuscular administration of 50 mg/kg in rats; type: ADME, organism-based; set-up: dose 50 mg/kg, route intramuscular; settings: rat, im, read-out: Serum level; outline: as §1
[18] = Distribution (50 mg/kg) was determined in liver 120 min after intravenous administration; type: ADME, organism-based; settings: read-out: Tissue distribution; outline: as §2
Staphylococcus aureus = assay: Geometrical average of minimum inhibitory concentration was determined in isosensitest broth against Staphylococcus; type: functional
Alcaligenes [19] = assay: Geometrical average of minimum bactericidal concentration was determined in isosensitest broth against Alcaligenes; type: functional
[20] = Half-life administered, intravenously; type: ADME, organism-based; settings: in vivo, iv
Outline: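 Wistar rats (200-250 g, groups of five) given 50 mg/kg in sterile water iv or im; killed at 5-360 min, serum separated. Levels by agar diffusion bioassay, E. coli ATCC 10536 test organism, 37 °C 18 h, standards in serum (detection limit 1 μg/mL); elimination half-life derived from serum time course.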

[21] = Distribution (50 mg/kg) was determined in kidney 5 min after intramuscular administration; type: ADME, organism-based; settings: im, read-out: Tissue distribution; outline: as §2
[22] = Distribution (50 mg/kg) was determined in lung 5 min after intravenous administration; type: ADME, organism-based; settings: read-out: Tissue distribution; outline: as §2
[23] = Serum level was determined at 15 min after intramuscular administration of 50 mg/kg in rats; type: ADME, organism-based; set-up: dose 50 mg/kg, route intramuscular; settings: rat, im, read-out: Serum level; outline: as §1
[24] = Distribution (50 mg/kg) was determined in liver 60 min after intravenous administration; type: ADME, organism-based; settings: read-out: Tissue distribution; outline: as §2
Salmonella typhimurium = assay: Minimum inhibitory concentration against Salmonella Typhimurium T.O was determined; type: functional, Salmonella enterica subsp. enterica serovar Typhimurium; settings: Salmonella enterica
[25] = Distribution (50 mg/kg) was determined in kidney 60 min after intramuscular administration; type: ADME, organism-based; settings: im, read-out: Tissue distribution; outline: as §2
Salmonella = assay: Geometrical average of minimum bactericidal concentration was determined in isosensitest broth against Salmonella; type: functional
[26] = Distribution (50 mg/kg) was determined in lung 120 min after intramuscular administration; type: ADME, organism-based; settings: im, read-out: Tissue distribution; outline: as §2
[27] = Serum level was determined at 5 min after intramuscular administration of 50 mg/kg in rats; type: ADME, organism-based; set-up: dose 50 mg/kg, route intramuscular; settings: rat, im, read-out: Serum level; outline: as §1
[28] = Distribution (50 mg/kg) was determined in lung 15 min after intramuscular administration; type: ADME, organism-based; settings: im, read-out: Tissue distribution; outline: as §2
[29] = Distribution (50 mg/kg) was determined in liver 30 min after intravenous administration; type: ADME, organism-based; settings: read-out: Tissue distribution; outline: as §2
Streptococcus = assay: Geometrical average of minimum bactericidal concentration was determined in isosensitest broth against Streptococcus; type: functional
[30] = Serum level was determined at 5 min after an intravenous administration of 50 mg/kg in rats; type: ADME, organism-based; set-up: dose 50 mg/kg, route intravenous; settings: rat, read-out: Serum level; outline: as §1
[31] = Distribution (50 mg/kg) was determined in liver 5 min after intramuscular administration; type: ADME, organism-based; settings: in vivo, im; outline: as §2
[32] = Serum level was determined at 30 min after intramuscular administration of 50 mg/kg in rats; type: ADME, organism-based; set-up: dose 50 mg/kg, route intramuscular; settings: rat, im, read-out: Serum level; outline: as §1
Sarcina = assay: Geometrical average of minimum inhibitory concentration was determined in isosensitest broth against Sarcina; type: functional
Alcaligenes [33] = assay: Geometrical average of minimum inhibitory concentration was determined in isosensitest broth against Alcaligenes; type: functional
Escherichia coli [34] = assay: In vivo protective dose was determined in infected swiss mice (120/strain) infected ip with Escherichia coli ISM with an inoculum size-0.5 mL of 10 E6 CFU/mL of suspension. Activity in range of 0.90-2.34; type: functional
[35] = Geometrical average of minimum inhibitory concentration was determined in isosensitest broth against gram-positive strains.; type: functional
Bacillus [36] = assay: Geometrical average of minimum inhibitory concentration was determined in isosensitest broth against Bacillus; type: functional
Serratia [37] = assay: Geometrical average of minimum inhibitory concentration was determined in isosensitest broth against Serratia; type: functional
[38] = Distribution (50 mg/kg) was determined in liver 30 min after intramuscular administration; type: ADME, organism-based; settings: im, read-out: Tissue distribution; outline: as §2
[39] = Distribution (50 mg/kg) was determined in kidney 30 min after intravenous administration; type: ADME, organism-based; settings: read-out: Tissue distribution; outline: as §2
Serratia [40] = assay: Geometrical average of minimum bactericidal concentration was determined in isosensitest broth against Serratia; type: functional
Pseudomonas = assay: Geometrical average of minimum inhibitory concentration was determined in isosensitest broth against Pseudomonas; type: functional
[41] = Serum level was determined at 120 min after an intravenous administration of 50 mg/kg in rats; type: ADME, organism-based; set-up: dose 50 mg/kg, route intravenous; settings: rat, read-out: Serum level; outline: as §1
Klebsiella [42] = assay: Geometrical average of minimum inhibitory concentration was determined in isosensitest broth against Klebsiella; type: functional

Work on Cn1nnnc1SCC1=C(C(=O)O)N2C(=O)[C@@H](NC(=O)/C(=N/N)c3csc(N)n3)[C@H]2SC1 yielded a concentration at 1 h [1] of 64.4 µg/mL, a concentration at 0.25 h [2] of 137 µg/mL and a concentration at 0.25 h [3] of 25100 ng/g. It also gave an MBC (Staphylococcus [4]) of 11.3 µg/mL (≈ 22.7 µM), a concentration at 0.25 h [5] of 15400 ng/g and a concentration at 0.5 h [6] of 8970 ng/g. It also gave an MIC (Klebsiella pneumoniae) of 1.56 µg/mL (≈ 3.14 µM), a concentration at 1 h [7] of 52.5 µg/mL and an MBC (Bacillus [8]) of 50 µg/mL (≈ 101 µM). For the same molecule, the MIC (Enterobacter) was 1.96 µg/mL (≈ 3.95 µM), the concentration at 4 h [9] was 3.65 µg/mL and the concentration at 0.25 h [10] was 25800 ng/g. It also gave an MIC (Escherichia coli [11]) of 0.6 µg/mL (≈ 1.21 µM), an MBC (Klebsiella [12]) of 2.78 µg/mL (≈ 5.6 µM) and an MIC (Proteus) of 1.08 µg/mL (≈ 2.17 µM). For the same molecule, the MBC (Escherichia coli [13]) was 1.01 µg/mL (≈ 2.03 µM), the concentration at 2 h [14] was 5270 ng/g and the MBC (Staphylococcus [15]) was 50 µg/mL (≈ 101 µM). For the same molecule, the concentration at 0.5 h [16] was 12200 ng/g, the concentration at 2 h [17] was 32.9 µg/mL and the concentration at 2 h [18] was ≤ 5000 ng/g. The MIC (Staphylococcus aureus) was 6.69 µg/mL (≈ 13.5 µM), the MBC (Alcaligenes [19]) was 12.5 µg/mL (≈ 25.2 µM) and the half-life [20] was 45 min. The concentration at 5 min [21] was 6420 ng/g, the concentration at 5 min [22] was 26400 ng/g and the concentration at 0.25 h [23] was 86.2 µg/mL. The concentration at 1 h [24] was 9220 ng/g, the MIC (Salmonella typhimurium) was 1.1 µg/mL (≈ 2.22 µM) and the concentration at 1 h [25] was 22900 ng/g. The MBC (Salmonella) was 1.79 µg/mL (≈ 3.6 µM), the concentration at 2 h [26] was ≤ 5000 ng/g and the concentration at 5 min [27] was 34.6 µg/mL. The concentration at 0.25 h [28] was 10700 ng/g, the concentration at 0.5 h [29] was 18800 ng/g and the MBC (Streptococcus) was 70.7 µg/mL (≈ 142 µM). The concentration at 5 min [30] was 231 µg/mL, the Tissue distribution [31] was “Undetectable” and the concentration at 0.5 h [32] was 96.2 µg/mL. For the same molecule, the MIC (Sarcina) was 1.56 µg/mL (≈ 3.14 µM), the MIC (Alcaligenes [33]) was 8.83 µg/mL (≈ 17.8 µM) and the ED50 (Escherichia coli [34]) was 1.45 mg/kg. The MIC [35] was 4.95 µg/mL (≈ 9.97 µM), the MIC (Bacillus [36]) was 42 µg/mL (≈ 84.6 µM) and the MIC (Serratia [37]) was 1.75 µg/mL (≈ 3.52 µM). It also gave a concentration at 0.5 h [38] of 22100 ng/g, a concentration at 0.5 h [39] of 19600 ng/g and an MBC (Serratia [40]) of 3.12 µg/mL (≈ 6.28 µM). For the same molecule, the MIC (Pseudomonas) was > 100 µg/mL, the concentration at 2 h [41] was 20.5 µg/mL and the MIC (Klebsiella [42]) was 1.17 µg/mL (≈ 2.36 µM).

— ChEMBL document CHEMBL1123730, “Synthesis and pharmacological evaluation of a new class of 2-(2-aminothiazol-4-yl)-2-hydrazonoacetamido cephalosporins” (J Med Chem, 1987)
